# C8 TRAIL sens – caspase-8 TRAIL sensitization; 360,000 tested, 1% active; NB7+C8 cells + TRAIL, ATPlite viability luminescence; inhibition (viability loss, TRAIL sensitization), % at 10 µM;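 active means compounds causing at least 50% loss of cell viability in the single-dose screen, relative to plate controls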
# PPC-1+TRAIL kill – compounds killing PPC-1 cancer cells with TRAIL present (potentiator screen, no TRAIL-free arm); PPC-1 cells + TRAIL, ATPLite viability luminescence; cell killing (% activity), % at 4 µM or 5 µM; 220,000 tested, 0.41% active;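 active means cell killing above 50% in the first pass at 4 µM, then a duplicate retest at 5 µM averaging 50% or more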;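 further: plate controls were cells with TRAIL plus DMSO for no effect and medium-only wells lacking cells for full effect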
# FLuc inh counter – inhibits firefly luciferase, flagging false hits in luciferase inhibition screens | ATPLite firefly luciferase biochemical luminescence, 10 min | inhibition, % at 10 µM | AID 1006 | P08659 | 200,000 tested, 1.5% active;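 active means inhibition above about 50% when tested at 10 µM, limit read from the data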
# Target sequence (P08659 whole entry, looked up): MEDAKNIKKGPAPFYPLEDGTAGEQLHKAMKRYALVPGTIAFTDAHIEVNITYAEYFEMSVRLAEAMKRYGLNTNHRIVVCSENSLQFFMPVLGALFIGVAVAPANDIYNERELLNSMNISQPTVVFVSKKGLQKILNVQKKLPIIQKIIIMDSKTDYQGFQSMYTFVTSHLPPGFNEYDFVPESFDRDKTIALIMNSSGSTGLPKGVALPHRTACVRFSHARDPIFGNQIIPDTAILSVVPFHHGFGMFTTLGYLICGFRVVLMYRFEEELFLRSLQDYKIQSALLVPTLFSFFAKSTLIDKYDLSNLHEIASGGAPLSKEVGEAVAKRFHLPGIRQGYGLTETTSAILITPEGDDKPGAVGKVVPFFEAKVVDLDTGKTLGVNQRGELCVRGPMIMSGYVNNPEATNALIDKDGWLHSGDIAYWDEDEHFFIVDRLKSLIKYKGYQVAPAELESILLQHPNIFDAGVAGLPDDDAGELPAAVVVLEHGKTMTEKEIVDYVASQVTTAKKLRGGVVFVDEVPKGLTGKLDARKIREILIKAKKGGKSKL
# FLuc act counter – firefly luciferase counter-screen for stimulation assays | ATPlite luciferase biochemical, luminescence, 10 min; 0 = ATP-free wells, 1 = DMSO control | P08659 | activation factor at 10 µM | AID 1027 | 200,000 tested, under 10 active;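 active means luciferase activation factor, scaled between plate controls, of at least 2 with compound at 10 µM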
#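 Assay system – cell-free luciferase reagent · Medium – PBS-based ATP solution · Dosing – test compounds dosed from 2 mM stocks in 100% DMSO · Timing – 10 min, room temperature · Technique – light output (luminescence) · Measure – luminescence gain marking luciferase activators · Controls – No-ATP low control, compound-free enzyme-plus-ATP high control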
# Active calls of the source: *; . = no result given. The list is not random: actives were taken first. Their share in the collection is about 1.5%.
SMILES,C8 TRAIL sens,PPC-1+TRAIL kill,FLuc inh counter,FLuc act counter
CC1OC(OC2CC(O)C3(CO)C4C(O)CC5(C)C(C6=CC(=O)OC6)CCC5(O)C4CCC3(O)C2)C(O)C(O)C1O (stereo not given),69.7*,.,.,.
COC(=O)C1=C(c2ccc(OCc3ccccc3)cc2)C[C@@H]2CC[C@H]1N2C(=O)NC1CCN(Cc2ccccc2)CC1,24.8,.,.,.
Cc1cc(C(=O)CS(=O)(=O)c2ccc(F)cc2)cc(C)c1OC(=O)N(C)C,24.6,33.2,62.6*,0.4
COc1ccc(-n2c(-c3ccc(C)cc3)nc3ccccc3c2=O)cc1,13.9,24.9,.,.
C[CH2][Hg][S]c1ccccc1C(=O)O,61.9*,.,.,.
COC(COC(N)=O)C1=C(N2CC2)C(=O)C(C)=C(N2CC2)C1=O (stereo not given),74.0*,.,.,.
O=C1NCN(c2ccccc2)C12CCN(C(CCc1ccccc1)c1nnnn1C1CCCC1)CC2 (stereo not given),-10.4,.,.,.
COc1ccc2nc(-c3ccc(CN4CCC(n5c(=O)[nH]c6ccccc65)CC4)cc3)c(-c3ccccc3)nc2c1,51.4*,.,.,.
CCOC(=O)[C@]12Cc3cc(C)ccc3[C@H]1N(CCC(=O)OC)C(=O)c1cc(OC)ccc12,26.7,.,.,.
COC(=O)C12OCC34C(CC5C(C)=C(O)C(=O)CC5(C)C3C(O)C1O)OC(=O)C(OC(=O)/C=C(\C)C(C)C)C24 (stereo not given),57.7*,.,.,.
CCCCCN1C(=O)c2ccccc2[C@@]2(C(=O)OCC)Cc3cc(OC)ccc3[C@@H]12,58.9*,.,.,.
COC(=O)[C@@H]1N=C(c2ccc(OC)cc2)O[C@]12C(=O)N(Cc1ccc(OC)cc1)c1ccccc12,0.8,.,.,.
C[C@H]1CN([C@@H](C)CO)C(=O)CCCn2nncc2CO[C@H]1CN(C)C(=O)Oc1ccc2ccccc2c1,-6.9,.,.,.
c1ccc2c(c1)CSc1ccccc1C2C1=NCCN1 (stereo not given),7.5,12.2,1.8,1
O=c1[nH]c2ccccc2n1C1CCN(C(CCc2ccccc2)c2nnnn2-c2ccc3c(c2)OCCO3)CC1 (stereo not given),12.4,.,.,.
Brc1ccc2c(c1)C(OC1CN3CCC1CC3)c1ccccc1CS2 (stereo not given),6.3,82.0*,-1.2,1
COC12C(COC(N)=O)C3=C(C(=O)C(C)=C(N)C3=O)N1CC1C2N1C (stereo not given),-1.2,0.6,.,.
CC(O)C1C=CC=CC(=O)OC2CC3OC4C5OC5(C)CCC4(COC(=O)C4OC4(C)C(O)CO1)C2(C)C31CO1 (stereo not given),60.8*,.,.,.
Cc1[nH]c2ccccc2c1CN1CCCCC1,-12.1,.,.,.
Cc1ccc2nc(-c3ccc(CN4CCC(n5c(=O)[nH]c6ccccc65)CC4)cc3)c(-c3ccccc3)nc2c1,28.2,.,.,.
C[C@@H]1O[C@@H](O[C@@H]2C=C3CCC4C(CC[C@]5(C)[C@@H](c6ccc(=O)oc6)CC[C@]45O)[C@@]3(C)CC2)[C@H](O)[C@H](O)[C@H]1O (stereo not given in full),74.8*,.,.,.
COc1ccc(C(=O)N/N=C/C23CC[C@@H](O)CC2(O)CC[C@@H]2[C@@H]3CCC3(C)C(C4=CC(=O)OC4)CCC23O)cc1 (stereo not given in full),35.8,10.6,.,.
C/C1=C\[C@@H](C)C/C=C/[C@H]2[C@@H]3O[C@]3(C)[C@@H](C)[C@H]3[C@H](Cc4c[nH]c5ccccc45)NC(=O)[C@]32C(=O)/C=C/C(=O)[C@@H]1O,30.4,15.9,-9.0,1.1
C[C@@H]1CN([C@H](C)CO)C(=O)CCCn2nncc2CO[C@@H]1CN(C)C(=O)Oc1ccc2ccccc2c1,-4.4,.,.,.
CC(=O)OC(C)(C)/C=C/C(=O)[C@](C)(O)[C@H]1[C@H](O)C[C@@]2(C)[C@@H]3CC=C4[C@H](C[C@H](O)C(=O)C4(C)C)[C@]3(C)C(=O)C[C@]12C,31.6,50.1*,-11.1,1.1
SMILES,C8 TRAIL sens,PPC-1+TRAIL kill,FLuc inh counter,FLuc act counter
CCn1nc(-c2cccs2)nc2c(=O)n(C)c(=O)nc1-2,95.2*,38.9,-6.6,1.1
CCOC(=O)[C@]12Cc3cc(C)ccc3[C@H]1N(C(C)C)C(=O)c1ccccc12,82.8*,.,.,.
CCCC1(CCC)C(=O)NC(=Nc2ccccc2)NC1=O,10.8,6.9,-4.5,1
CC12CC[C@H]3[C@@H](CCC4(O)C[C@H](O)CCC34/C=N/NC(=O)c3ccc(O)cc3)C1(O)CCC2C1=CC(=O)OC1 (stereo not given in full),-6.8,6.2,.,.
CC(=O)OC1C(O)C(C)OC(OC2C(OC(=O)C3CCC4C(C3)OC3(CC(OC(=O)/C=C/c5ccccc5)C(C)CO3)C43CO3)OC(C)C(O)C2OC(C)=O)C1O (stereo not given),63.7*,.,.,.
CC(C)COC(=O)c1ccccc1C(=O)OCC(C)C,-8.8,7.7,.,.
